What was measured:
[1] = target: T1, Prostaglandin G/H synthase 2 (Homo sapiens) (UniProt P35354); assay: Inhibition of COX2 in LPS-stimulated human whole blood assessed as residual PGE2 level at 100 uM preincubated for 15 mins prior to LPS-stimulation measured after 24 hrs by LC-MS/MS analysis relative to control
T1 sequence (whole entry): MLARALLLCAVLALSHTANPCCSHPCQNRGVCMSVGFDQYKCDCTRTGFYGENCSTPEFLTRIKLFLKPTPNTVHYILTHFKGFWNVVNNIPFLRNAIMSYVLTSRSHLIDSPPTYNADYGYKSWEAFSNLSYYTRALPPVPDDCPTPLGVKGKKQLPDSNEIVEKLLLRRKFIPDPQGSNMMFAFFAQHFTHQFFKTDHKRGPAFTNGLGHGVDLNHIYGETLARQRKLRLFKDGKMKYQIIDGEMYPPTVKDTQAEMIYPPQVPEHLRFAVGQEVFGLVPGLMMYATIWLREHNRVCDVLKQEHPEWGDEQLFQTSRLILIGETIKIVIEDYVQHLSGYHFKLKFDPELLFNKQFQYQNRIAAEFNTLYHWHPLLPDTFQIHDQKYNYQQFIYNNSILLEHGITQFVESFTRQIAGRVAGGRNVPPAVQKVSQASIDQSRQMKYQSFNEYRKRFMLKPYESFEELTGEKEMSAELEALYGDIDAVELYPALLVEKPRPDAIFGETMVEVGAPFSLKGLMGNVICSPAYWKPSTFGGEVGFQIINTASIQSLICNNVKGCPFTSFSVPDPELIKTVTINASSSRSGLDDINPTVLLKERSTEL
Summary of the method: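 Human whole blood received compound in DMSO plus acetylsalicylic acid (10 μg/mL) to block COX-1, 15 min at 37 °C. LPS (10 μg/mL final) in autologous plasma was added to induce COX-2/mPGES-1, and blood was incubated 24 h at 37 °C. Samples were chilled on ice 5 min, and plasma prostaglandins were extracted by solid-phase extraction and quantified by LC-MS/MS. Values are relative to vehicle.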

[2] = target: T1, Prostaglandin G/H synthase 2 (Homo sapiens); assay: Inhibition of human recombinant COX2-mediated PGE2 synthesis using PGH2 as substrate at 1 uM by LC-MS/MS analysis relative to control
Summary of the method: (§1)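 Direct enzyme test with a COX inhibitor screening kit, run per the kit protocol: COX-1 was ovine, COX-2 human recombinant. […] Prostaglandins were quantified by LC-MS/MS after solid-phase extraction. Mean of n ≥ 3.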

[3] = target: T2, Prostaglandin E synthase (Homo sapiens) (UniProt O14684); assay: Inhibition of mPGES-1 in IL1beta and TNFalpha-stimulated human HeLa cells assessed as PGE2 level after 24 hrs by LC-MS/MS analysis; assay type: cell-based
T2 sequence (whole entry): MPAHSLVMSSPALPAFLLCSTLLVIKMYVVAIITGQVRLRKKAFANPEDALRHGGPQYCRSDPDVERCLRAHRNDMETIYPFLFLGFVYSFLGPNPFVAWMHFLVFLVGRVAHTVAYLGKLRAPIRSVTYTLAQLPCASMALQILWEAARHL
Summary of the method: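 HeLa cells (2 × 10⁴) were grown 24 h at 37 °C. The medium was then replaced with IL-1β (1 ng/mL) + TNFα (5 ng/mL), or PBS for unstimulated controls, together with compound at 1, 10 or 100 μM, or DMSO, for 24 h at 37 °C. Supernatant PGE₂ was quantified by LC-MS/MS after solid-phase extraction with deuterated standards. Inhibition is percent of DMSO control corrected for unstimulated background, SEM, n ≥ 3.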

[4] = target: T3, Prostaglandin G/H synthase 1 (Ovis aries) (UniProt P05979); assay: Inhibition of ovine COX1-mediated PGE2 synthesis using PGH2 as substrate at 1 uM by LC-MS/MS analysis relative to control; summary of the method: as §1
T3 sequence (whole entry): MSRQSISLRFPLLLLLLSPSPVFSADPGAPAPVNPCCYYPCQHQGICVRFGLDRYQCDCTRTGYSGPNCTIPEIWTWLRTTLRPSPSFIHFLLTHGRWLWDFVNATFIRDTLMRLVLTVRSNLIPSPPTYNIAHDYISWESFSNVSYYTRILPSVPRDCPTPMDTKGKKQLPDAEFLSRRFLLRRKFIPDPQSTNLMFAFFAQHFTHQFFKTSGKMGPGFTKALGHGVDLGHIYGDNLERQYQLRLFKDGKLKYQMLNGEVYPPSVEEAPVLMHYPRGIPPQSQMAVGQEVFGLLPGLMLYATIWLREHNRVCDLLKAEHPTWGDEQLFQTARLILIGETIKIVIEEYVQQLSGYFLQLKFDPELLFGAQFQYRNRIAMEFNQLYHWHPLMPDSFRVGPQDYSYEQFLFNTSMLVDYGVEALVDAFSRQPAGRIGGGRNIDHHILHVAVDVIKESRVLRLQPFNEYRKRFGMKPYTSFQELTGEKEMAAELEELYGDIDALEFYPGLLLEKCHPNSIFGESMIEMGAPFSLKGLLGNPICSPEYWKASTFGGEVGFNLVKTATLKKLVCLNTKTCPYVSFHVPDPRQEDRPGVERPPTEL

[5] = target: T4, 5-lipoxygenase/FLAP (Homo sapiens) (UniProt P09917+P20292); assay: Inhibition of 5-lipoxygenase/FLAP in calcium ionophore-stimulated human whole blood assessed as residual (+/-)11HETE level at 10 uM preincubated for 15 mins prior to calcium ionophore-stimulation measured after 15 mins by LC-MS/MS analysis; assay type: protein-complex assay
Summary of the method: (§2)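 Heparinized human whole blood (500 μL) was preincubated with compound for 15 min at 37 °C. It was then stimulated with 20 μM calcium ionophore A23187 in autologous plasma for 15 min at 37 °C and chilled on ice for 5 min. Plasma was collected by centrifugation at 4 °C. Eicosanoids were recovered by liquid–liquid extraction with deuterated internal standards and quantified by LC-MS/MS (MRM). Levels are relative to vehicle-treated blood.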

[6] = target: T4, 5-lipoxygenase/FLAP (Homo sapiens); assay: Inhibition of 5-lipoxygenase/FLAP in calcium ionophore-stimulated human whole blood assessed as residual LTB4 level at 10 uM preincubated for 15 mins prior to calcium ionophore-stimulation measured after 15 mins by LC-MS/MS analysis; assay type: protein-complex assay; summary of the method: as §2
[7] = target: T4, 5-lipoxygenase/FLAP (Homo sapiens); assay: Inhibition of 5-lipoxygenase/FLAP in calcium ionophore-stimulated human whole blood assessed as 5(s)HETE level at 10 uM preincubated for 15 mins prior to calcium ionophore-stimulation measured after 15 mins by LC-MS/MS analysis; assay type: protein-complex assay; design: scale not given: the % may be the effect or the level left; summary of the method: as §2
HeLa = assay: Cytotoxicity against IL1beta and TNFalpha-stimulated human HeLa cells at 1 to 10 uM after 24 hrs by WST1 assay; assay type: cell-based
Summary of the method: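 HeLa cells were seeded at 3 × 10³ per well and grown 24 h at 37 °C. They were then stimulated with IL-1β (1 ng/mL) + TNFα (5 ng/mL) while treated with compound at 1, 10 or 100 μM, or DMSO, for 24 h. WST-1 was added for 90–150 min and absorbance read at 450 nm against 620 nm. Viability is percent of DMSO control, SEM, n ≥ 3.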

Question: Which Activity [1] does the source give for `CCCc1nc2ccc(NC(=O)c3ccccc3Cl)cc2c(=O)n1Cc1ccc(-c2cccc(Cl)c2)cc1` here?
Answer: 51.2%

Question: What about the inhibition [2] of the same molecule?
Answer: 6.7%

Question: And the inhibition [3]?
Answer: Dose-dependent effect

Question: And the inhibition [4]?
Answer: < 0%

Question: What about the Activity [5] of the same molecule?
Answer: 76.8%

Question: And the Activity [6]?
Answer: 83%

Question: And the Activity [7]?
Answer: 79%

Question: What does the source list for `CCCc1nc2ccc(NC(=O)c3ccccc3Cl)cc2c(=O)n1Cc1ccc(-c2cccc(OC)c2)cc1`?
Answer: Activity [1]: 50%; inhibition [2]: 2.5%; inhibition [3]: Dose-dependent effect; inhibition [4]: 20.1%; Activity (HeLa): Non-toxic; Activity [5]: 77%; Activity [6]: 70.9%; Activity [7]: 67.8%

Question: Which Activity [1] does the source give for `CCCc1nc2ccc(NC(=O)c3ccccc3Cl)cc2c(=O)n1Cc1ccc(-c2ccc(Cl)cc2)cc1` here?
Answer: 174%

Question: And the inhibition [2]?
Answer: < 0%

Question: And the inhibition [3]?
Answer: Dose-dependent effect

Question: And the inhibition [4]?
Answer: 2.6%

Question: And the Activity (HeLa)?
Answer: Non-toxic

Question: And the Activity [5]?
Answer: 85.2%

Question: What about the Activity [6] of the same molecule?
Answer: 151%

Question: What about the Activity [7] of the same molecule?
Answer: 157%

Question: Which Activity [1] does the source give for `CCCc1nc2ccc(NC(=O)c3ccccc3Cl)cc2c(=O)n1Cc1ccc(-c2ccccc2)cc1` here?
Answer: 52.1%

Question: What about the inhibition [2] of the same molecule?
Answer: 5.8%

Question: And the inhibition [3]?
Answer: Dose-dependent effect

Question: What about the inhibition [4] of the same molecule?
Answer: 8.4%

Question: And the Activity (HeLa)?
Answer: Non-toxic

Question: What about the Activity [5] of the same molecule?
Answer: 84.8%

Question: And the Activity [6]?
Answer: 71.9%

Question: And the Activity [7]?
Answer: 74.8%

Question: Which Activity [1] does the source give for `CCCc1nc2ccc(NC(=O)c3c(F)cccc3Cl)cc2c(=O)n1Cc1cccc(Cl)c1` here?
Answer: 54.7%

Question: What about the inhibition [2] of the same molecule?
Answer: < 0%

Question: What about the inhibition [3] of the same molecule?
Answer: Dose-dependent effect

Question: And the inhibition [4]?
Answer: < 0%

Question: What about the Activity (HeLa) of the same molecule?
Answer: Non-toxic

Question: And the Activity [5]?
Answer: 123%

Question: What about the Activity [6] of the same molecule?
Answer: 94.1%

Question: What about the Activity [7] of the same molecule?
Answer: 92.1%

Question: What does the source list for `CCCc1nc2ccc(NC(=O)c3ccccc3Cl)cc2c(=O)n1Cc1cccc(Cl)c1`?
Answer: Activity [1]: 37.4%; inhibition [2]: < 0%; inhibition [3]: Dose-dependent effect; inhibition [4]: < 0%; Activity (HeLa): Non-toxic; Activity [5]: 71.6%; Activity [6]: 93.7%; Activity [7]: 92%

Question: For `CCCc1nc2ccc(NC(=O)c3ccccc3C)cc2c(=O)n1Cc1cccc(Cl)c1`, which Activity [1] is on record?
Answer: 53%

Question: And the inhibition [2]?
Answer: < 0%

Question: What about the inhibition [3] of the same molecule?
Answer: Dose-dependent effect

Question: What about the inhibition [4] of the same molecule?
Answer: < 0%

Question: What about the Activity (HeLa) of the same molecule?
Answer: Non-toxic

Question: And the Activity [5]?
Answer: 86.5%

Question: What about the Activity [6] of the same molecule?
Answer: 72.7%

Question: What about the Activity [7] of the same molecule?
Answer: 74.4%

— ChEMBL document CHEMBL2046422, “Structure-activity relationship of nonacidic quinazolinone inhibitors of human microsomal prostaglandin synthase 1 (mPGES 1)” (J Med Chem, 2012)
